Experimental data: ChEMBL document CHEMBL1123595, “Synthesis and antilipolytic activities of quinolyl carbanilates and related analogues” (J Med Chem, 1987)
One block for each compound: values may come before it.

Tests used:
Canis lupus familiaris [1] = species on record: Canis lupus familiaris; test: Percentage inhibition of free fatty acid liberation at 100 uM determined in canine myocardial lipase assay; assay type: functional
In short: (§1)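 Lipases were extracted from washed canine heart membranes with buffer, heparin and a little Triton X-100. The reaction ran in an oil-water emulsion of triolein with [3H]triolein tracer, 50 mM Tris pH 6.8 and 0.5% BSA. Compound was at 100 µM (3.0% DMSO final), tested in duplicate. Released [3H]oleic acid was extracted into hexane, separated from triolein and scintillation counted.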

Rattus norvegicus [2] = species on record: Rattus norvegicus; test: Concentration required for inhibition of adipocyte lipolysis in rat adipocyte assay was determined at 3 uM concentration.; assay type: functional
In short: (§2)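 Abdominal fat pads from male rats (200–250 g) in Krebs-bicarbonate buffer gassed 95:5 O2/CO2, collagenase-digested 1 h at 37 °C, washed twice. Lipolysis stimulated with epinephrine (3 µM) plus methylisobutylxanthine (10 µM); compounds added from 20 mM DMSO or water stock (final DMSO 1%). Incubated 1 h at 37 °C under O2/CO2, stopped on ice. Medium glycerol measured by glycerol dehydrogenase (NAD to NADH).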

Canis lupus familiaris [3] = species on record: Canis lupus familiaris; test: Percent inhibition of free fatty acid liberation at 100 uM was determined in Canine myocardial lipase assay; in short: as §1
Rattus norvegicus [4] = species on record: Rattus norvegicus; test: Percent inhibition of adipocyte lipolysis in rat adipocyte assay was determined at 30 uM concentration.; assay type: functional
In short: (§3)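 Abdominal fat pads from male rats (200–250 g) were collagenase-digested for 1 h at 37 °C in Krebs-bicarbonate buffer gassed with 95:5 O2/CO2, then washed twice. Cells were stimulated with epinephrine (3 µM) plus methylisobutylxanthine (10 µM). Compound was added from DMSO or water stock and incubated 1 h at 37 °C. The run was stopped on ice, and glycerol in the aqueous phase was measured by glycerol dehydrogenase (NAD→NADH).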

Rattus norvegicus [5] = species on record: Rattus norvegicus; test: Percent inhibition of adipocyte lipolysis in rat adipocyte assay was determined at 100 uM concentration.; assay type: functional; in short: as §2
[6] = (§4) Concentration required for inhibition of free fatty acid liberation in Canine myocardial lipase assay; assay type: functional, tissue-based, Canis lupus familiaris, Myocardium
Rattus norvegicus [7] = species on record: Rattus norvegicus; test: Concentration required for inhibition of adipocyte lipolysis in rat adipocyte assay was determined; assay type: functional; in short: as §3
Rattus norvegicus [8] = species on record: Rattus norvegicus; test: Concentration required for inhibition of adipocyte lipolysis in rat adipocyte assay was determined at 200 uM concentration.; assay type: functional
In short: (§5)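 Rat adipocytes were prepared by collagenase digestion of abdominal fat pads from male rats (200–250 g) in gassed Krebs-bicarbonate buffer. Lipolysis was driven by 3 µM epinephrine plus 10 µM methylisobutylxanthine. Compound was added from a 20 mM DMSO or water stock to a final 200 µM (1% DMSO), then incubated 1 h at 37 °C under 95:5 O2/CO2. Released glycerol was quantified with glycerol dehydrogenase.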

Rattus norvegicus [9] = species on record: Rattus norvegicus; test: Percent inhibition of adipocyte lipolysis in rat adipocyte assay was determined at 100 uM; assay type: functional; in short: as §3
[10] = as §4; assay type: tissue-based, Canis lupus familiaris, Myocardium
Rattus norvegicus [11] = species on record: Rattus norvegicus; test: Percent inhibition of adipocyte lipolysis in rat adipocyte assay was determined at 200 uM concentration.; assay type: functional; in short: as §5
Rattus norvegicus [12] = species on record: Rattus norvegicus; test: Percent inhibition of adipocyte lipolysis in rat adiposite assay was determined at 3 uM concentration.; assay type: functional; in short: as §2
Rattus norvegicus [13] = species on record: Rattus norvegicus; test: Percent inhibition of adipocyte lipolysis in rat adipocyte assay was determined at 3 uM; assay type: functional; in short: as §2
Rattus norvegicus [14] = species on record: Rattus norvegicus; test: Percent inhibition of adipocyte lipolysis in rat adipocyte assay was determined at 3 uM concentration.; assay type: functional; in short: as §2
Rattus norvegicus [15] = species on record: Rattus norvegicus; test: Inhibitory concentration (IC50) of adipocyte lipolysis in rat adipocyte assay was determined

inhibition (Canis lupus familiaris [1]): 65%
IC50 (Rattus norvegicus [2]): 0.2 µM
Compound: COc1ccc(NC(=O)Oc2cccc3cccnc23)c(OC)c1

inhibition (Canis lupus familiaris [3]): 63%
Compound: COc1ccc(NC(=O)Oc2cccc3ncccc23)cc1
inhibition at 30 µM (Rattus norvegicus [4]): 1%

inhibition (Canis lupus familiaris [1]): 97%
Compound: COc1ccc(CCNC(=O)Oc2ccc3cccnc3c2)cc1
inhibition at 100 µM (Rattus norvegicus [5]): 84%

IC50 [6]: 4 µM
IC50 (Rattus norvegicus [7]): 1 µM
Compound: O=C(NCCCCCCNC(=O)ON=C1CCCCC1)ON=C1CCCCC1

inhibition (Canis lupus familiaris [1]): 45%
Compound: Cc1ccccc1NC(=O)Oc1ccc2cccnc2c1
inhibition at 200 µM (Rattus norvegicus [8]): 20%

inhibition (Canis lupus familiaris [3]): 7%
Compound: COc1ccc(NC(=O)COc2cccc3cccnc23)cc1
inhibition at 100 µM (Rattus norvegicus [9]): 26%

IC50 [10]: 200 µM
Compound: CCOC(=O)c1ccc(NC(=O)Oc2cccc3cccnc23)cc1
inhibition at 200 µM (Rattus norvegicus [11]): 44%

Compound: Cc1ccc(NC(=O)Oc2cccc3cccnc23)cc1
inhibition (Canis lupus familiaris [1]): 63%
Inhibition (Rattus norvegicus [12]): 76%

Compound: O=C(Nc1cccc(Cl)c1)Oc1cccc2cccnc12
inhibition (Canis lupus familiaris [1]): 41%
inhibition at 3 µM (Rattus norvegicus [13]): 5%

Compound: O=C(Nc1cccc(C(F)(F)F)c1)Oc1cccc2cccnc12
inhibition (Canis lupus familiaris [1]): 56%
inhibition at 3 µM (Rattus norvegicus [2]): 7%

Compound: COc1cccc(NC(=O)Oc2cccc3cccnc23)c1
IC50 [6]: 18 µM
IC50 (Rattus norvegicus [7]): 7 µM

inhibition (Canis lupus familiaris [1]): 76%
IC50 (Rattus norvegicus [7]): 35 µM
Compound: C[C@@H](NC(=O)Oc1cccc2cccnc12)c1ccccc1

inhibition (Canis lupus familiaris [3]): 74%
IC50 (Rattus norvegicus [7]): 35 µM
Compound: CC(NC(=O)Oc1cccc2cccnc12)c1ccccc1 (centres undefined)

Compound: O=C(Nc1ccc(Cl)cc1)Oc1cccc2cccnc12
inhibition (Canis lupus familiaris [1]): 58%
inhibition at 3 µM (Rattus norvegicus [14]): 52%

Compound: COc1ccccc1NC(=O)Oc1ccc2ncccc2c1
IC50 [10]: 42 µM
IC50 (Rattus norvegicus [7]): 30 µM

Compound: COc1ccc(NC(=O)Oc2ccc(S(=O)(=O)O)c3cccnc23)cc1
inhibition (Canis lupus familiaris [1]): 83%
inhibition at 200 µM (Rattus norvegicus [11]): 14%

IC50 [10]: 73 µM
Compound: COc1ccccc1NC(=O)Nc1cccc2cccnc12
inhibition at 200 µM (Rattus norvegicus [11]): 4%

inhibition (Canis lupus familiaris [3]): 52%
Compound: COc1cccc(NC(=O)Oc2ccc3cccnc3c2)c1
inhibition at 200 µM (Rattus norvegicus [11]): 25%

inhibition (Canis lupus familiaris [1]): 69%
Compound: O=C(Nc1ccccc1)Oc1cccc2cccnc12
inhibition at 3 µM (Rattus norvegicus [14]): 28%

IC50 [10]: 13 µM
Compound: O=C(O)c1cccnc1 [NIACIN]

inhibition (Canis lupus familiaris [1]): 68%
IC50 (Rattus norvegicus [7]): 0.2 µM
Compound: COc1ccc(NC(=O)Oc2cccc3ccc(C)nc23)cc1

IC50 [6]: 56 µM
Compound: O=C(Nc1ccccc1)Oc1c(Cl)cc(Cl)c2cccnc12
inhibition at 200 µM (Rattus norvegicus [11]): 28%

Compound: Cc1ccccc1NC(=O)Oc1cccc2cccnc12
inhibition (Canis lupus familiaris [1]): 7%
inhibition at 3 µM (Rattus norvegicus [2]): 40%

inhibition (Canis lupus familiaris [1]): 13%
Compound: COc1ccc(C(=O)Oc2cccc3cccnc23)cc1
inhibition at 200 µM (Rattus norvegicus [11]): 49%

inhibition (Canis lupus familiaris [1]): 0%
Compound: COc1ccc(CC(=O)Oc2cccc3cccnc23)cc1
inhibition at 100 µM (Rattus norvegicus [5]): 74%

inhibition (Canis lupus familiaris [1]): 6%
Compound: O=C(Nc1ccccc1Cl)Oc1ccc2cccnc2c1

inhibition (Canis lupus familiaris [3]): 46%
Compound: CCOC(=O)c1ccc(NC(=O)Oc2ccc3cccnc3c2)cc1
inhibition at 200 µM (Rattus norvegicus [11]): 18%

Compound: COc1ccccc1NC(=O)Oc1cccc2ncccc12
IC50 [6]: 48 µM
inhibition at 200 µM (Rattus norvegicus [11]): 31%

Compound: Cc1ccc2cccc(OC(=O)Nc3ccccc3)c2n1
inhibition (Canis lupus familiaris [1]): 68%
inhibition at 3 µM (Rattus norvegicus [14]): 29%

IC50 [10]: 20 µM
IC50 (Rattus norvegicus [7]): 30 µM
Compound: COc1ccccc1OC(=O)Nc1cccc2cccnc12

Compound: Cc1cccc(NC(=O)Oc2cccc3cccnc23)c1
inhibition (Canis lupus familiaris [1]): 64%
Inhibition (Rattus norvegicus [12]): 84%

inhibition (Canis lupus familiaris [1]): 69%
Compound: O=C(Nc1ccccc1)Oc1ccc(Cl)c2cccnc12
inhibition at 3 µM (Rattus norvegicus [14]): 4%

inhibition (Canis lupus familiaris [3]): 64%
Compound: COc1ccc(NC(=O)Oc2ccc3ncccc3c2)cc1
inhibition at 30 µM (Rattus norvegicus [4]): 8%

Compound: COc1ccc(OC(=O)Nc2cccc3cccnc23)cc1
inhibition (Canis lupus familiaris [3]): 75%
inhibition at 30 µM (Rattus norvegicus [4]): 3%

Compound: COc1ccccc1NC(=O)Oc1ccc2cccnc2c1
IC50 [10]: 48 µM
IC50 (Rattus norvegicus [7]): 80 µM

inhibition (Canis lupus familiaris [1]): 72%
IC50 (Rattus norvegicus [7]): 5.8 µM
Compound: COc1ccc(CNC(=O)Oc2cccc3cccnc23)cc1

inhibition (Canis lupus familiaris [1]): 60%
Compound: COc1ccc(NC(=O)Oc2ccc3cccnc3c2)cc1
inhibition at 30 µM (Rattus norvegicus [4]): 0%

Compound: COc1ccc(CCNC(=O)Oc2cccc3cccnc23)cc1
inhibition (Canis lupus familiaris [1]): 70%
inhibition at 100 µM (Rattus norvegicus [5]): 98%

Compound: COc1ccc(NC(=O)Oc2cccc3ocnc23)cc1
IC50 [6]: 7 µM
IC50 (Rattus norvegicus [7]): 2.4 µM

IC50 [6]: 39 µM
Compound: Cc1cnc(C(=O)O)c[n+]1[O-] [ACIPIMOX]

inhibition (Canis lupus familiaris [1]): 1%
Compound: O=C(Nc1ccccc1Cl)Oc1cccc2cccnc12

IC50 [6]: 80 µM
Compound: O=C(Nc1ccc(Br)cc1)Oc1cccc2cccnc12
inhibition at 3 µM (Rattus norvegicus [14]): 5%

Compound: COc1ccccc1NC(=O)Oc1cccc2cccnc12
IC50 [10]: 40 µM
IC50 (Rattus norvegicus [7]): 7 µM

Compound: Cc1ccc2cccc(OC(=O)Nc3ccc(Br)cc3)c2n1
inhibition (Canis lupus familiaris [1]): 68%
inhibition at 3 µM (Rattus norvegicus [14]): 5%

inhibition (Canis lupus familiaris [1]): 12%
Compound: O=C(Nc1ccccc1C(F)(F)F)Oc1ccc2cccnc2c1

IC50 [6]: 48 µM
IC50 (Rattus norvegicus [7]): 10 µM
Compound: COc1ccc(OC)c(NC(=O)Oc2cccc3cccnc23)c1

Compound: COc1ccc(NC(=O)Oc2cccc3cccnc23)cc1
IC50 [6]: 17 µM
IC50 (Rattus norvegicus [15]): 0.1 µM
